Screens from PubChem BioAssay.
An excerpt weighted towards active compounds, which were near 2.5% of everything screened.
ABCG2 block: blocks JC-1 efflux by human ABCG2 transporter; IgMXP3 cells, flow cytometry; inhibition, % at 6.6 µM; 190,000 compounds, 0.1% hits; Q9UNQ0;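 active = inhibition above 80%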;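 also: 0% = DMSO and 100% = nicardipine control wells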
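Times: 10 min at 25 °C | Test system: Two drug-resistant human cell lines, ABCG2 and ABCB1 | Quantity: 3 million cells/mL final, two lines in 1:1 ratio | Signal: Flow cytometry, 530 nm JC-1 signal | Dosing: Compound at 6.6 µM | Controls: Nicardipine and DMSO wells | Reagent: JC-1 as fluorescent efflux pump substrate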
Efflux pump inh: blocks antifungal efflux pumps in multiplex yeast assay | S. cerevisiae Candida pump triplex, Nile Red efflux | inhibition, % at 10 µM | 330,000 compounds, 0.44% hits | AID 485275;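 active = plate passing quality check with inhibition over a set limit, or well fluorescence over plate mean plus 4 SD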;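 also: Nile Red retained in pooled yeast measured as flow cytometry median fluorescence; 0% = buffer negative control and 100% = Enniatin B positive control; higher means more Nile Red kept so more efflux inhibition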
MEKK3 PB1 HTS: MEKK3-MEK5 PB1 interaction, increase or decrease; Q99759; bead-based flow cytometry, Alexa488-MEK5 binding to MEKK3; actives lie on both sides; 0 = blocked by unlabeled MEK5, 100 = vehicle; binding response (% of control), % at 10 µM; 290,000 compounds, 1.4% hits;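 active = binding response more than 3 SD above or below the average of its plate-row segment, actives on both sides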;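 also: Alexa488 bead fluorescence after subtracting the streptavidin-only scavenger bead signal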
MEKK2mut PB1 HTS: signal of MEK5 binding to mutant human MEKK2 PB1 domain. bead flow cytometry, Alexa488-MEK5 binding to MEKK2 mutant. percent response, % at 10 µM. 290,000 compounds, 0.35% hits; in the data active = percent response above about 24%, passing the limit was not always enough
ABCB1 block: human ABCB1 inhibition, ABCG2 as counter-screen. P08183. CCRF-Adr cells, JC-1 efflux, flow cytometry. inhibition, % at 6.6 µM. 190,000 compounds, 0.067% hits. AID 1326; in the data active = inhibition above about 40%;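 also: 0% = vehicle and 100% = reference inhibitor; higher value means more JC-1 retained so stronger ABCB1 efflux block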
MEKK2wt PB1 HTS: raises or lowers MEK5 binding to wildtype human MEKK2 PB1 domain; bead flow cytometry, Alexa488-MEK5 binding to MEKK2 WT; actives lie on both sides; binding response (% of control), % at 10 µM; 290,000 compounds, 1.1% hits; AID 1531; in the data active = binding response below about 67% or above about 130%
MEKK2wt confirm: raises or lowers MEK5 binding to wildtype human MEKK2, retest | binding response (% of control), % at 10 µM | AID 1892 | bead flow cytometry, Alexa488-MEK5 binding to MEKK2 WT; actives lie on both sides | shares compounds with MEKK3 PB1 HTS | 5,900 compounds, 2.4% hits; in the data active = binding response below about 16% or above about 210%; inactive = in between
MEKK2mut confirm: signal of MEK5 binding to mutant human MEKK2, retest. shares compounds with MEKK3 PB1 HTS. bead flow cytometry, Alexa488-MEK5 binding to MEKK2 mutant. percent response, % at 10 µM. 5,900 compounds, 2% hits. AID 1893; in the data active = percent response mostly above about 71%, no sharp cut-off; inactive = mostly below about 38%;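 also: higher means compound restores mutant binding toward wildtype level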
MEKK3 confirm: MEKK3-MEK5 PB1 inhibition, single concentration confirmation; bead flow cytometry, Alexa488-MEK5 binding to MEKK3; hits give low values; 5,900 compounds, 1.8% hits; shares compounds with MEKK3 PB1 HTS; binding response (% of control), % at 10 µM; AID 1894;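 active = binding response below 72% of control, or above a set upper limit, though filed actives all read lower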;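 also: 100% = DMSO only wells and 0% = binding blocked by excess unlabeled MEK5; lower values mean stronger disruption of MEK5 binding to MEKK3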
Active calls of the source: *; . = no result shown; [ ] = another dose, or the depositor's remark.

SMILES	ABCG2 block	Efflux pump inh	MEKK3 PB1 HTS	MEKK2mut PB1 HTS	ABCB1 block	MEKK2wt PB1 HTS	MEKK2wt confirm	MEKK2mut confirm	MEKK3 confirm
O=C1NN=C(c2ccc(Cl)cc2)CC1c1c[nH]c2ccccc12 (centres undefined)	8	0	102	1	1	97	.	.	.
COc1ccc(/C=N/Nc2cc(C)nc3ccc(Br)cc23)cc1	.	0	106	73*	.	214*	245*	120*	107
OCCNCc1cccc(Br)c1	0	0	100	1	1	99	.	.	.
CCOc1ccc(Br)cc1/C(C)=N\NC1=NCCN1	3	0	96	-1	0	105	.	.	.
CCOCCn1c(N2CCCC2)nc2c1c(=O)[nH]c(=O)n2C	.	0	107	7	.	110	.	.	.
COc1ccccc1C(c1nnnn1CC1CCCO1)N1CCC(C(N)=O)CC1 (centres undefined)	3	0	74*[inhibitor]	-5	1	85	103	-3	99
Cc1nc2ccc(NS(=O)(=O)c3ccc(Br)cc3)cc2s1	.	0	.	.	.	.	.	.	.
COc1ccc2nc(N/C(N)=N/S(C)(=O)=O)nc(C)c2c1	.	0	101	1	.	104	.	.	.
CCCCn1c(Cn2nc(C(=O)O)c3ccccc3c2=O)nc2cc(S(N)(=O)=O)ccc21	.	0	105	9	.	104	.	.	.
COc1cc(C)ccc1OCCOCCOc1cc(C)c(C)cc1Br	12	0	134*	0	1	106	104	10	103
O=C(Cn1cc(S(=O)(=O)N2CCN(c3ccccc3F)CC2)c2ccccc2c1=O)NCCCN1CCCCCC1	-2	0	3.0*[inhibitor]	-45	-1	7.0*[inhibitor]	124	13	105
O=c1c(-c2ccc3c(c2)OCCO3)coc2cc(OC3OC(CO)C(O)C(O)C3O)ccc12 (centres undefined)	.	0	44*[inhibitor]	-11	.	46*[inhibitor]	97	-5	103
O=C(O)COCC(=O)Nc1ccc(Oc2ncnc3cc(Cl)ccc23)nc1	.	0	48*[inhibitor]	-41	.	58	105	6	103
COc1ccc(N2C(=O)/C(=C/N(C)C)NC2=S)cc1	-2	0	102	7	0	102	.	.	.
COc1ccc(-c2nc(NC(=O)Cn3c(=O)oc4ccccc43)sc2C)cc1	10	0	143*	1	4	112	101	1	108
O=C(c1nn(-c2ccccc2)c(=O)c2ccccc12)N1CCN(c2ccccn2)CC1	3	0	66*[inhibitor]	-5	1	78	102	1	99
O=C(CN1CCCCCCC1)N/N=C/c1ccc(F)c(F)c1	6	-6	104	-1	0	104	.	.	.
Nc1ccc(C(=O)OCC(=O)N2CCN(C(=O)c3ccco3)CC2)cc1[N+](=O)[O-]	8	0	134*	0	1	105	105	8	107
Cc1ccc(CNC(=O)C(=O)NCC(c2ccco2)N2CCOCC2)cc1 (centres undefined)	-3	0	129*	0	0	102	103	-3	98
O=C(Nc1ccc(N2CCOCC2)cc1)C1CCCCC1	3	0	82*[inhibitor]	-3	0	78	100	-1	105
CCC12CC3CC(C1)CC(C(=O)Nc1nn[nH]n1)(C3)C2	2	0	88	-9	1	90	.	.	.
COc1ccc(C(C)=O)cc1COC(=O)CNC(=O)C1CCCCC1	.	0	.	.	.	.	.	.	.
CC1CC(C)CN(c2ncc3c(n2)CC(c2ccccc2Cl)CC3=O)C1 (centres undefined)	21	0	96	-8	1	95	.	.	.
CCN(C[C@H]1N[C@@](CC)(C(=O)OC)[C@H]2C(=O)N(C)C(=O)[C@@H]12)C(=O)COC	.	-1	.	.	.	.	.	.	.
CC(/C=C1\SC(=S)N(NC(=O)c2ccc(C)cc2)C1=O)=C\c1ccccc1	0	0	98	-4	0	91	.	.	.
SMILES	ABCG2 block	Efflux pump inh	MEKK3 PB1 HTS	MEKK2mut PB1 HTS	ABCB1 block	MEKK2wt PB1 HTS	MEKK2wt confirm	MEKK2mut confirm	MEKK3 confirm
Cc1ccc2nc(Cl)c(CN(C(=O)c3cnccn3)C3CCCCC3)cc2c1	0	0	2.0*[inhibitor]	-26	0	-2.0*[inhibitor]	104	0	101
O=C1c2ccccc2C(=O)N1OCCOCCOCCBr	1	0	1.0*[inhibitor]	-26	0	-2.0*[inhibitor]	102	2	102
Cc1cccc(N2C(=O)c3cccc(Oc4ccc(Cl)cc4)c3C2=O)c1	4	0	130*	0	0	104	99	-4	104
Cc1[nH][nH]c(=O)c1C(c1cc(Br)ccc1O)c1c(C)[nH][nH]c1=O	.	0	105	3	.	103	.	.	.
Cc1cc(SCc2ccccc2)nc(=O)[nH]1	-2	0	2.0*[inhibitor]	-17	0	2.0*[inhibitor]	94	-1	91
O=C(CNc1cc(S(=O)(=O)N2CCCC2)ccc1OCC(F)(F)F)Nc1ccc(SC(F)F)cc1	16	0	144*	1	1	115	90	-13	100
CCCCN(CCCC)S(=O)(=O)c1ccc(NC(=O)Cc2cccs2)cc1	1	0	112	15	0	143*	104	-8	104
CCN(CC)S(=O)(=O)c1cccc(C(=O)N[C@H](C(=O)Nc2nc3ccc(F)cc3s2)C(C)C)c1	1	0	108	-1	0	99	.	.	.
Cc1ccc(N(CC(=O)N2CCCCCC2)S(C)(=O)=O)cc1Cl	.	0	101	4	.	101	.	.	.
CCc1ccc2c(CN3CCN(S(=O)(=O)c4cccs4)CC3)cc(=O)oc2c1	12	0	135*	1	2	100	92	-8	98
CN1C(=O)NC(c2ccc(O)cc2)C2=C1CN(c1ccc(O)cc1)C2=O (centres undefined)	1	0	147*	5	0	126	98	-6	100
C/C(=N\NC(=O)c1cccc(S(=O)(=O)N2CCOCC2)c1)c1ccc(OCC(=O)N(C)C)cc1	.	0	.	.	.	.	.	.	.
COc1cccc(CNCCc2c[nH]c3ccccc23)c1OCc1ccc(F)cc1	0	0	111	39*	0	165*	131	22	101
